Test results published in ChEMBL document CHEMBL4266038, “Total Synthesis of Xanthoangelol B and Its Various Fragments: Toward Inhibition of Virulence Factor Production of Staphylococcus aureus” (J Med Chem, 2018).
Activity calls are given as the source filed them. No cut-off for these calls is given here.

Key:
[1] = test system: Staphylococcus aureus subsp. aureus USA300; assay: Inhibition of methicillin-resistant Staphylococcus aureus USA300 SaeRS assessed as reduction in alpha-hemolysin mediated hemolysis of human erythrocytes at 8 uM after 8 hrs by ELISA
Summary of the method: (§1)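 Overnight cultures of wild-type USA300 or the saeS mutant were diluted 1:100 in TSB and grown to OD600 = 1. Cells at 5x10^5/ml were grown with compound for 8 h at 37 °C, 250 rpm. Supernatants were mixed 1:1 with 5% DPBS-washed human RBC for 30 min, then centrifuged, and hemolysis was read at OD540. Experiments were run in triplicate.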

[2] = test system: Staphylococcus aureus subsp. aureus USA300; assay: Inhibition of methicillin-resistant Staphylococcus aureus USA300 SaeRS assessed as reduction in alpha-hemolysin mediated hemolysis of human erythrocytes at 4 uM after 8 hrs by ELISA; summary of the method: as §1
[3] = test system: Staphylococcus aureus subsp. aureus USA300; assay: Inhibition of methicillin-resistant Staphylococcus aureus USA300 SaeRS Tn551 deletion mutant assessed as reduction in alpha-hemolysin mediated hemolysis of human erythrocytes at 15 uM after 8 hrs by ELISA relative to control; summary of the method: as §1
[4] = test system: Staphylococcus aureus subsp. aureus USA300; assay: Inhibition of methicillin-resistant Staphylococcus aureus USA300 SaeRS Tn551 deletion mutant assessed as reduction in alpha-hemolysin mediated hemolysis of human erythrocytes at 8 uM after 8 hrs by ELISA relative to control; summary of the method: as §1

SMILES	inhibition [1]	inhibition [2]	inhibition [3]	inhibition [4]
C=C(C)C(O)CC/C(C)=C/Cc1c(O)ccc(C(=O)CC(O)c2ccc(O)cc2)c1O (stereo unspecified)	Active	Active	87.4%	
C=C(C)C(O)CC/C(C)=C/Cc1c(O)ccc(C(=O)/C=C/c2ccc(O)cc2)c1O (stereo unspecified) [XANTHOANGELOL B]	Active	Active		86.9%
